Active and inactive are the calls of the source. The rule behind the calls is not given here.

Data set [1] is described as follows: Antiproliferative activity against HREC assessed as reduction in cell number incubated for 44 hrs by alamar blue based fluorescence assay. In kind it is functional. Particulars: Homo sapiens.
Data set [2] is filed under the species Homo sapiens. As to the kind of experiment: Antiangiogenic activity against HREC assessed as reduction in tube formation incubated for 8 hrs by matrigel based tube formation assay. The class given is functional. The method, boiled down:
(§1)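 HRECs (passage 5–8), 15,000 cells in EGM-2 medium, plated on Matrigel basement membrane coat with DMSO vehicle or graded compound concentrations; SH-11037 as positive control. Images taken after 8 h; tubule length quantified by Angiogenesis Analyzer macros and expressed relative to DMSO control. Mean ± SEM, n=3–6 wells, duplicate experiments; one-way ANOVA with Dunnett's test.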

A short description of data set [3]: Cytotoxicity against human Y79 cells assessed as reduction in cell number incubated for 44 hrs by alamar blue based fluorescence assay.
Data set [4] is described as follows: Cytotoxicity against human 92-1 cells assessed as reduction in cell number incubated for 44 hrs by alamar blue based fluorescence assay.
Data set [5] in a line: Antiproliferative activity against HUVEC assessed as reduction in cell number incubated for 44 hrs by alamar blue based fluorescence assay. Particulars: human, HUVEC cells. The essentials:
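Primary endothelial cells (HRECs, HUVECs; passage 5–8) in EGM-2; 2,500 cells seeded, 24 h at 37°C, 5% CO2, then compounds 0.5 nM–500 μM for 44 h. alamarBlue added 4 h, fluorescence ex 560/em 590 nm.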

The nature of data set [6]: Antiproliferative activity against human ARPE19 assessed as reduction in cell number incubated for 44 hrs by alamar blue based fluorescence assay. Particulars: ARPE-19 cells.
For data set [7], the species on record is Homo sapiens. Put plainly: Antiangiogenic activity against HREC assessed as reduction in tube formation at 0.05 to 0.5 uM incubated for 8 hrs by matrigel based tube formation assay. In kind it is functional. The essentials: as §1
The species entered for data set [8] is Homo sapiens. As to the kind of experiment: Antiangiogenic activity against HREC assessed as reduction in tube formation at 0.01 to 0.1 nM incubated for 8 hrs by matrigel based tube formation assay. The class given is functional. The essentials: as §1
For data set [9], the species on record is Homo sapiens. Put plainly: Antiangiogenic activity against HREC assessed as reduction in tube formation at 0.01 to 0.1 uM incubated for 8 hrs by matrigel based tube formation assay. The class given is functional. The method, boiled down: as §1

In the case of `COc1ccc(/C=C2\COc3cc(OC(C)=O)c(O)c(O)c3C2=O)cc1OC(C)=O`, the GI50 in data set [1] turned out to be 16 µM. Further, the inhibition result in the data set filed under Homo sapiens [2] was “Dose-dependent effect”. Also, the GI50 at 44 h in [3] is 29 µM; in data set [4], 69 µM; in [5], 11 µM.

`COc1cc(OC)c2c(c1)OC/C(=C\c1ccc(SC)cc1)C2=O`: the GI50 in [1] was 2.5 µM. The figures for the GI50 at 44 h in [3], in data set [4] and in data set [6] were 2 µM, above 100 µM and 48 µM, respectively.

In the case of `COc1ccc(/C=C2\COc3cc(OC)c(OC)c(OC)c3C2=O)cc1O`, in [1], the GI50 stood at 2.2 µM. Moreover, the GI50 at 44 h in data set [3] was determined as 23 µM; in [4], 8.2 µM; in data set [6], 1.3 µM.

Turning to `CCOc1ccc(C(=O)/C=C/c2ccc(OC)c(OC)c2)c(O)c1C`, the GI50 in data set [1] was determined as 3.9 µM. The GI50 at 44 h in data set [3], in [4] and in [6] was above 100 µM throughout. In addition, the inhibition entry in the data set listed under Homo sapiens [7] was “Active”.

For the compound `O=C1/C(=C/c2ccc(O)cc2)COc2cc(O)cc(O)c21`, in data set [1], the GI50 came out at 60 µM. In addition, the GI50 at 44 h in data set [3], in data set [4] and in data set [6] was above 100 µM each time.

For the compound `CC(=O)Oc1cc(O)cc2c1C(=O)/C(=C/c1ccc(O)c(O)c1)CO2`, in data set [1], the GI50 was found to be 1.4 µM. In addition, the inhibition entry in the data set listed under Homo sapiens [2] was “Dose-dependent effect”. For the same compound, the GI50 at 44 h in [3] is 2.5 µM; in data set [4], above 100 µM; in data set [5], 5 µM.

Turning to `COc1ccc(CC2COc3cc(OC)c(OC)c(OC)c3C2)cc1O` (racemic), in data set [1], the GI50 was found to be 0.00023 µM. Further, the GI50 at 44 h in data set [3] was 18 µM; in data set [4] it was 52 µM; in [6], 0.00034 µM. Besides, the inhibition result in the data set filed under Homo sapiens [8] was “Active”.

On to `COc1ccc(C[C@@H]2COc3cc(OC)c(OC)c(OC)c3C2=O)cc1O`, for which the GI50 in [1] is 0.035 µM. Besides, the GI50 at 44 h in data set [3] is 85 µM; in [4], above 100 µM; in data set [6], above 100 µM. For the same compound, the inhibition entry in the data set listed under Homo sapiens [9] was “Active”.

In the case of `COc1ccc(/C=C2\COc3cc(OC)c(OC)c(O)c3C2=O)cc1O`, in [1], the GI50 stood at 0.26 µM. The values for the GI50 at 44 h in [3], in data set [4] and in [6] were 2.4 µM, above 100 µM and 4.8 µM, respectively. In addition, in the data set listed under Homo sapiens [7], the inhibition result is “Active”.

`COc1c(O)cc(O)c2c1OC[C@@H](Cc1ccc(O)cc1)C2=O`: the GI50 in data set [1] lay within 64 to 100 µM. For the same compound, the GI50 at 44 h in data set [3], in data set [4], in [6] and in [5] was above 100 µM in each case.

In the case of `COc1ccc(C[C@]2(O)COc3cc(OC)cc(O)c3C2=O)cc1`, in [1], the GI50 is 64 µM. Further, the GI50 at 44 h in [3], in data set [4] and in data set [6] was above 100 µM throughout.

`COc1ccc(/C=C2\COc3cc(OC(C)=O)cc(O)c3C2=O)cc1O`: the concentration for 50% growth inhibition (GI50) in [1] was 18 µM. The inhibition entry in the data set filed under Homo sapiens [2] is “Dose-dependent effect”. In addition, the results for the GI50 at 44 h in [3], in [4] and in data set [5] were 58 µM, 67 µM and 26 µM, respectively.

For the compound `O=C1/C(=C/c2ccc(O)c(O)c2)COc2cc(O)cc(O)c21`, in data set [1], the GI50 was above 100 µM. Moreover, the GI50 at 44 h in data set [3], in data set [4] and in [6] was above 100 µM throughout.
